Laboratory results: ChEMBL document CHEMBL4765495, “Semisynthesis and Biological Evaluation of Platencin Thioether Derivatives: Dual FabF and FabH Inhibitors against MRSA” (ACS Med Chem Lett, 2021)
Converted amounts (≈) assume the structure as drawn. The source made the active and inactive calls. The rule behind the calls is not given here.

Columns and labels:
[1] = tested on: Staphylococcus aureus; experiment: Antibacterial activity against methicillin resistant Staphylococcus aureus assessed as inhibition of bacterial growth measured after 16 hrs by agar plate dilution method; assay type: functional
Procedure, shortened: (§1)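 Clinical MSSA and MRSA strains isolated from local hospitals; MIC determined by plate dilution; data from at least two independent experiments.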

[2] = tested on: Escherichia coli; experiment: Antibacterial activity against Escherichia coli harboring delta tolC mutant assessed as inhibition of bacterial growth measured after 16 hrs by agar plate dilution method; assay type: functional
[3] = tested on: Staphylococcus aureus; experiment: Inhibition of Staphylococcus aureus FabH A81V mutant assessed as bacterial growth inhibition measured after 18 hrs by resazurin dye based broth dilution assay
Procedure, shortened: (§2)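 S. aureus strains carrying point mutations in the FabH active site; MIC determined by broth dilution; data from at least two independent experiments.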

[4] = tested on: Escherichia coli; experiment: Binding affinity to His6-tagged Escherichia coli FabH expressed in Escherichia coli BL21 (DE3) assessed as decrease in melting temperature at 10 uM by SYPRO orange based differential scanning fluorimetry
Procedure, shortened: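 Purified E. coli FabH melting curves were recorded with and without ligand by thermal-shift fluorometry in 1.0 M Tris-HCl, pH 6.8, a buffer chosen from seven screened. ΔTm was taken from the Tm shift; n = 4.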

[5] = tested on: Staphylococcus aureus; experiment: Antibacterial activity against methicillin resistant Staphylococcus aureus assessed as inhibition of bacterial growth measured after 18 hrs in presence of 10% human serum by resazurin dye based broth dilution assay; assay type: functional
[6] = target: T1, 3-oxoacyl-[acyl-carrier-protein] synthase 2 (Staphylococcus aureus) (UniProt Q5TKS0); experiment: Binding affinity to His6-tagged Staphylococcus aureus FabF expressed in Escherichia coli BL21 (DE3) assessed as decrease in melting temperature at 10 uM by SYPRO orange based differential scanning fluorimetry
T1 sequence (whole entry): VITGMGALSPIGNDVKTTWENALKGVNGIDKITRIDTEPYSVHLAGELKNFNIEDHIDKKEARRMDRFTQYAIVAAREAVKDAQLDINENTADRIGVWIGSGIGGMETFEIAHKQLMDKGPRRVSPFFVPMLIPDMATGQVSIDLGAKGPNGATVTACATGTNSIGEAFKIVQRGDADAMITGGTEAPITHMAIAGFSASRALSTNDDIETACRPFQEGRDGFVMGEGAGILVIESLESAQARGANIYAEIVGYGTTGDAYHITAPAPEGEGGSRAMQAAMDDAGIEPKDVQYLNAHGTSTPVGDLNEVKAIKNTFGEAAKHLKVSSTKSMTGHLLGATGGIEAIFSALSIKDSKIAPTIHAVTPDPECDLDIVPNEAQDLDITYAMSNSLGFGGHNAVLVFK
Procedure, shortened: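 S. aureus FabF melting curves were measured by DSF in 20 mM HEPES, 180 mM NaCl, pH 7.5, a buffer selected by screening seven buffers. ΔTm was derived from the melting-temperature shift caused by ligand; n = 4.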

[7] = tested on: Staphylococcus aureus; experiment: Antibacterial activity against methicillin sensitive Staphylococcus aureus assessed as inhibition of bacterial growth measured after 16 hrs by agar plate dilution method; assay type: functional; procedure, shortened: as §1
[8] = tested on: Staphylococcus aureus; experiment: Inhibition of Staphylococcus aureus FabH A81V/A111T mutant assessed as bacterial growth inhibition measured after 18 hrs by resazurin dye based broth dilution assay; procedure, shortened: as §2
[9] = tested on: Enterococcus faecalis; experiment: Antibacterial activity against Enterococcus faecalis ATCC 29212 assessed as inhibition of bacterial growth measured after 16 hrs by agar plate dilution method; assay type: functional
[10] = tested on: Staphylococcus aureus; experiment: Antibacterial activity against Staphylococcus aureus ATCC 29213 assessed as inhibition of bacterial growth measured after 16 hrs by agar plate dilution method; assay type: functional
Procedure, shortened: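 MIC determined by plate dilution against the reference strain; values from at least two independent experiments.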

[11] = tested on: Staphylococcus aureus; experiment: Antibacterial activity against methicillin resistant Staphylococcus aureus infected in C57BL/6J mouse model of peritonitis assessed as mouse survival when infected with 2.5x10^7 CFU bacteria at 10 mg/kg, ip administered at 1 and 5 hrs post infection; assay type: functional, organism-based
Procedure, shortened: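 Female C57BL/6J mice given a higher intraperitoneal MRSA inoculum of 2.5 × 10^7 CFU; intraperitoneal treatment at 1 and 5 h post-infection; survival recorded.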

[12] = tested on: Escherichia coli; experiment: Binding affinity to His6-tagged Escherichia coli FabF C163Q mutant expressed in Escherichia coli BL21 (DE3) assessed as change in entropy measured after 200 sec by isothermal titration calorimetry
Procedure, shortened: (§3)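 Ligands were dissolved in PBS (10 mM, pH 7.4) and titrated into E. coli FabF(C163Q) in the same buffer. Protein was at 12 or 14 μM and ligand at 250 μM. Thermodynamic parameters (ΔH, ΔS, ΔG, Kd, n) were calculated from the heat of binding. Runs were done at least three times; one representative run was used.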

[13] = Binding affinity to His6-tagged Escherichia coli FabF C163Q mutant expressed in Escherichia coli BL21 (DE3) assessed as binding constant measured after 200 sec by isothermal titration calorimetry; procedure, shortened: as §3
[14] = tested on: Escherichia coli; experiment: Binding affinity to His6-tagged Escherichia coli FabF C163Q mutant expressed in Escherichia coli BL21 (DE3) assessed as stoichiometry ratio measured after 200 sec by isothermal titration calorimetry; procedure, shortened: as §3
[15] = tested on: Escherichia coli; experiment: Binding affinity to His6-tagged Escherichia coli FabF C163Q mutant expressed in Escherichia coli BL21 (DE3) assessed as change in enthalpy measured after 200 sec by isothermal titration calorimetry; procedure, shortened: as §3
[16] = tested on: Escherichia coli; experiment: Binding affinity to His6-tagged Escherichia coli FabF C163Q mutant expressed in Escherichia coli BL21 (DE3) assessed Gibbs free energy change measured after 200 sec by isothermal titration calorimetry; procedure, shortened: as §3

Q: With `C=C1C[C@]23C=C(Sc4ccc(Br)cc4)C(=O)[C@@](C)(CCC(=O)Nc4c(O)ccc(C(=O)O)c4O)[C@@H]2CC1CC3` (single isomer, unassigned) as the compound, how does the MIC [1] read?
A: The MIC was 1 µg/mL (≈ 1.63 µM).

Q: What about the MIC [2] of the same compound?
A: The MIC was > 32 µg/mL.

Q: And the MIC [3]?
A: The MIC was 8 µg/mL (≈ 13.1 µM).

Q: What about the Activity [4] of the same compound?
A: Its Activity is “Active”.

Q: And the MIC [5]?
A: The MIC was 16 µg/mL.

Q: And the Activity [6]?
A: The Activity was “Active”.

Q: And the MIC [7]?
A: Its MIC is 1 µg/mL (≈ 1.63 µM).

Q: What about the MIC [8] of the same compound?
A: The MIC was 4 µg/mL (≈ 6.53 µM).

Q: What about the MIC [9] of the same compound?
A: The MIC was 2 µg/mL (≈ 3.27 µM).

Q: What about the MIC [10] of the same compound?
A: Its MIC is 4 µg/mL (≈ 6.53 µM).

Q: With `C=C1C[C@]23C=C(Sc4ccc(C)cc4)C(=O)[C@@](C)(CCC(=O)Nc4c(O)ccc(C(=O)O)c4O)[C@@H]2CC1CC3` (single isomer, unassigned) as the compound, how does the MIC [1] read?
A: Its MIC is 1 µg/mL (≈ 1.83 µM).

Q: And the MIC [2]?
A: Its MIC is > 32 µg/mL.

Q: What about the MIC [3] of the same compound?
A: Its MIC is 16 µg/mL (≈ 29.2 µM).

Q: What about the Activity [4] of the same compound?
A: The Activity was “Active”.

Q: And the MIC [5]?
A: Its MIC is > 32 µg/mL.

Q: What about the Activity [6] of the same compound?
A: The Activity was “Active”.

Q: And the MIC [7]?
A: The MIC was 2 µg/mL (≈ 3.65 µM).

Q: And the MIC [8]?
A: The MIC was 16 µg/mL (≈ 29.2 µM).

Q: What about the MIC [9] of the same compound?
A: The MIC was 2 µg/mL (≈ 3.65 µM).

Q: And the MIC [10]?
A: Its MIC is 4 µg/mL (≈ 7.3 µM).

Q: What does the source list for `C=C1C[C@]23C=C(Sc4ccccc4C)C(=O)[C@@](C)(CCC(=O)Nc4c(O)ccc(C(=O)O)c4O)[C@@H]2CC1CC3` (single isomer, unassigned)?
A: MIC [1]: 1 µg/mL (≈ 1.83 µM); MIC [2]: > 32 µg/mL; MIC [3]: 4 µg/mL (≈ 7.3 µM); Activity [4]: Active; MIC [5]: 32 µg/mL; Activity [6]: Active; MIC [7]: 1 µg/mL (≈ 1.83 µM); MIC [8]: 4 µg/mL (≈ 7.3 µM); MIC [9]: 2 µg/mL (≈ 3.65 µM); MIC [10]: 1 µg/mL (≈ 1.83 µM)

Q: With `C=C1C[C@]23C=C(Sc4cccs4)C(=O)[C@@](C)(CCC(=O)Nc4c(O)ccc(C(=O)O)c4O)[C@@H]2CC1CC3` (single isomer, unassigned) as the compound, how does the MIC [1] read?
A: The MIC was 2 µg/mL (≈ 3.71 µM).

Q: And the Activity [4]?
A: Its Activity is “Active”.

Q: And the Activity [6]?
A: Its Activity is “Active”.

Q: And the MIC [7]?
A: The MIC was 2 µg/mL (≈ 3.71 µM).

Q: And the MIC [10]?
A: The MIC was 2 µg/mL (≈ 3.71 µM).

Q: What does the source list for `C=C1C[C@]23C=C(SCc4ccccc4)C(=O)[C@@](C)(CCC(=O)Nc4c(O)ccc(C(=O)O)c4O)[C@@H]2CC1CC3` (single isomer, unassigned)?
A: MIC [1]: 1 µg/mL (≈ 1.83 µM); MIC [2]: > 32 µg/mL; MIC [3]: 8 µg/mL (≈ 14.6 µM); Activity [4]: Active; MIC [5]: 16 µg/mL; Activity [6]: Active; MIC [7]: 1 µg/mL (≈ 1.83 µM); MIC [8]: 4 µg/mL (≈ 7.3 µM); MIC [9]: 2 µg/mL (≈ 3.65 µM); MIC [10]: 2 µg/mL (≈ 3.65 µM); Activity [11]: inactive

Q: For `C=C1C[C@]23C=C(Sc4ncccn4)C(=O)[C@@](C)(CCC(=O)Nc4c(O)ccc(C(=O)O)c4O)[C@@H]2CC1CC3` (single isomer, unassigned), which MIC [1] is on record?
A: Its MIC is 8 µg/mL (≈ 14.9 µM).

Q: What about the Activity [4] of the same compound?
A: The Activity was “Active”.

Q: What about the Activity [6] of the same compound?
A: The Activity was “Active”.

Q: What about the MIC [7] of the same compound?
A: Its MIC is 8 µg/mL (≈ 14.9 µM).

Q: And the MIC [10]?
A: Its MIC is 16 µg/mL (≈ 29.9 µM).

Q: Which -TdeltaS [12] does the source give for `C=C1C[C@]23C=C(SCCO)C(=O)[C@@](C)(CCC(=O)Nc4c(O)ccc(C(=O)O)c4O)[C@@H]2CC1CC3` (single isomer, unassigned) here?
A: The -TdeltaS was -7.72 kcal/mol.

Q: And the MIC [1]?
A: Its MIC is > 32 µg/mL.

Q: What about the MIC [2] of the same compound?
A: The MIC was > 32 µg/mL.

Q: And the MIC [3]?
A: Its MIC is > 32 µg/mL.

Q: And the Kd [13]?
A: Its Kd is 0.223 µM.

Q: What about the Ratio [14] of the same compound?
A: Its Ratio is 1.17.

Q: And the MIC [5]?
A: Its MIC is > 32 µg/mL.

Q: And the MIC [7]?
A: Its MIC is 32 µg/mL (≈ 63.8 µM).

Q: And the MIC [8]?
A: Its MIC is > 32 µg/mL.

Q: What about the MIC [9] of the same compound?
A: The MIC was 2 µg/mL (≈ 3.99 µM).

Q: What about the MIC [10] of the same compound?
A: Its MIC is 8 µg/mL (≈ 15.9 µM).

Q: What about the deltaH [15] of the same compound?
A: The deltaH was -1.09 kcal/mol.

Q: And the deltaG [16]?
A: The deltaG was -8.8 kcal/mol.

Q: Which -TdeltaS [12] does the source give for `C=C1C[C@@]23CCC1C[C@H]2[C@](C)(CCC(=O)Nc1c(O)ccc(C(=O)O)c1O)C(=O)[C@@H]1O[C@@H]13` (single isomer, unassigned) here?
A: Its -TdeltaS is -7.59 kcal/mol.

Q: What about the MIC [1] of the same compound?
A: The MIC was 4 µg/mL (≈ 9.06 µM).

Q: What about the MIC [2] of the same compound?
A: The MIC was 4 µg/mL (≈ 9.06 µM).

Q: And the MIC [3]?
A: The MIC was > 32 µg/mL.

Q: And the Kd [13]?
A: Its Kd is 0.102 µM.

Q: And the Ratio [14]?
A: Its Ratio is 1.17.

Q: And the Activity [4]?
A: The Activity was “Active”.

Q: And the MIC [5]?
A: The MIC was 16 µg/mL.

Q: And the Activity [6]?
A: Its Activity is “Active”.

Q: And the MIC [7]?
A: The MIC was 4 µg/mL (≈ 9.06 µM).

Q: And the MIC [8]?
A: The MIC was > 32 µg/mL.

Q: And the MIC [9]?
A: The MIC was 2 µg/mL (≈ 4.53 µM).

Q: What about the MIC [10] of the same compound?
A: The MIC was 8 µg/mL (≈ 18.1 µM).

Q: And the deltaH [15]?
A: Its deltaH is -1.66 kcal/mol.

Q: And the deltaG [16]?
A: The deltaG was -9.25 kcal/mol.

Q: Which results are given for `CC(=O)NC[C@H]1CN(c2ccc(N3CCOCC3)c(F)c2)C(=O)O1` [LINEZOLID]?
A: MIC [1]: 0.5 µg/mL (≈ 1.48 µM); MIC [7]: 0.5 µg/mL (≈ 1.48 µM); MIC [9]: 0.5 µg/mL (≈ 1.48 µM); MIC [10]: 0.5 µg/mL (≈ 1.48 µM)
